The source made the active and inactive calls. The rule behind the calls is not given here.
How the values were obtained:
[1] = target: Nucleic Acid; assay: Inhibition of fluorescein labeled Tat-peptide binding to HIV1 TAR RNA after 60 mins by FRET assay; format: nucleic-acid assay, Human immunodeficiency virus 1
In short: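 Competition assay: inhibition of association between TAR RNA and a fluorescently labeled Tat-derived peptide, read by fluorescence; IC50 values derived.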

[2] = target: Nucleic Acid; assay: Inhibition of fluorescein labeled Rev binding to HIV1 RRE RNA assessed as decrease of fluorescent anisotropy at 20 uM after 1 hour by fluorescence polarization-based assay; format: nucleic-acid assay, Human immunodeficiency virus 1
In short: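 Competition assay tracking Rev binding to RRE by fluorescence; tested up to 20 μM.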

[3] = test system: Nucleic Acid; assay: Selectivity for HIV1 TAR RNA over HIV1 RRE RNA; format: nucleic-acid assay; conditions: Human immunodeficiency virus 1
[4] = Cytotoxicity in human HeLa cells transfected with HIV Tat-LTR by FITC-conjugated DAPI staining by fluorescence microscopy; format: cell-based; conditions: read-out: TC50 (the source's name)
[5] = Inhibition of HIV1 Rev transfected in human HeLa cells after 48 hrs by duel luciferase reporter gene assay; format: cell-based; conditions: Human immunodeficiency virus 1, HeLa
In short: (§1)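 Analogous stably modified HeLa dual-luciferase system for Rev-RRE function, used as a specificity control; activity followed by luminescence up to 100 μM.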

[6] = test system: HeLa; assay: Inhibition of HIV1 Rev transfected in human HeLa cells up to 100 uM after 48 hrs by duel luciferase reporter gene assay; format: cell-based; conditions: Human immunodeficiency virus 1; in short: as §1
[7] = test system: Human immunodeficiency virus 1; assay: Antiviral activity against HIV1 Ba-L infected in PBMCs assessed as reverse transcriptase activity after 7 days by MTS assay; format: functional, organism-based; conditions: Human immunodeficiency virus 1, Ba-L, 168 h
[8] = test system: Human immunodeficiency virus 1; assay: Antiviral activity against HIV1 UG/92/029 infected in PBMCs assessed as reverse transcriptase activity after 7 days by XTT assay; format: functional, organism-based; conditions: Human immunodeficiency virus 1, UG/92/029, 168 h
[9] = test system: Human immunodeficiency virus 1; assay: Antiviral activity against HIV1 HT/92/599 infected in PBMCs assessed as reverse transcriptase activity after 7 days by XTT assay; format: functional, organism-based; conditions: Human immunodeficiency virus 1, HT/92/599, 168 h
[10] = test system: Human immunodeficiency virus 1; assay: Antiviral activity against HIV1 97ZA003 infected in PBMCs assessed as reverse transcriptase activity after 7 days by XTT assay; format: functional, organism-based; conditions: Human immunodeficiency virus 1, 97ZA003, 168 h
[11] = test system: Human immunodeficiency virus 1; assay: Antiviral activity against HIV1 UG/92/001 infected in PBMCs assessed as reverse transcriptase activity after 7 days by XTT assay; format: functional, organism-based; conditions: Human immunodeficiency virus 1, UG/92/001, 168 h
[12] = test system: Human immunodeficiency virus 1; assay: Antiviral activity against HIV1 CMU06 infected in PBMCs assessed as reverse transcriptase activity after 7 days by XTT assay; format: functional, organism-based; conditions: Human immunodeficiency virus 1, CMU06, 168 h
[13] = test system: Human immunodeficiency virus 1; assay: Antiviral activity against HIV1 BR/93/020 infected in PBMCs assessed as reverse transcriptase activity after 7 days by XTT assay; format: functional, organism-based; conditions: Human immunodeficiency virus 1, BR/93/020, 168 h
[14] = test system: Human immunodeficiency virus 1; assay: Antiviral activity against HIV1 JV1083 infected in PBMCs assessed as reverse transcriptase activity after 7 days by XTT assay; format: functional, organism-based; conditions: Human immunodeficiency virus 1, JV1083, 168 h
[15] = test system: Human immunodeficiency virus 1; assay: Antiviral activity against HIV1 BCF02 infected in PBMCs assessed as reverse transcriptase activity after 7 days by XTT assay; format: functional, organism-based; conditions: Human immunodeficiency virus 1, BCF02, 168 h
[16] = test system: PBMC; assay: Cytotoxicity against human PBMC cells by XTT assay; format: cell-based
[17] = test system: Human immunodeficiency virus 1; assay: Inhibition of HIV1 viral entry into the human TZM-bl cells assessed as decrease of luminescence at 25 uM after 18 hrs by luciferase reporter gene assay; format: functional, organism-based
In short: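 Viral entry checked in TZM-bl cells with a cell-based entry inhibition assay at concentrations up to 25 μM.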

[18] = Cytotoxicity in human HeLa cells transfected with HIV Rev-LTR by FITC-conjugated DAPI staining by fluorescence microscopy; format: cell-based; conditions: read-out: TC50 (the source's name)
[19] = test system: Nucleic Acid; assay: Induction of aggregation of 32P labeled HIV1 TAR RNA after 60 mins by native gel electrophoresis; format: nucleic-acid assay, Human immunodeficiency virus 1

SMILES	EC50 [1]	IC50 [2]	CC50 [4]	IC50 [5]	IC50 [7]	IC50 [16]	CC50 [18]	also measured
C[C@@H](CN[C@H](CN[C@H](CN[C@H](CNCCC(N)=O)Cc1ccc(O)cc1)Cc1ccc(O)cc1)Cc1ccc(O)cc1)NC[C@H](Cc1ccc(O)cc1)NC[C@@H](N)Cc1ccc(O)cc1	1.63 µM	> 20 µM	> 100 µM	> 100 µM	5 µM	56 µM	> 100 µM	Selectivity Index [3]: 20; inhibition [6]: inactive; IC50 [8]: 4.5 µM; IC50 [9]: 12.7 µM; IC50 [10]: 32 µM; IC50 [11]: 5.1 µM; IC50 [12]: 7.7 µM; IC50 [13]: 7.5 µM; IC50 [14]: 17.8 µM; IC50 [15]: 20.1 µM; inhibition [17]: inactive
C[C@@H](CN[C@H](CN[C@H](CN[C@H](CNCCC(N)=O)Cc1ccc(O)cc1)Cc1ccc(O)cc1)Cc1ccc(O)cc1)NC[C@H](Cc1ccc(O)cc1)NC[C@H](Cc1ccc(O)cc1)NC[C@H](Cc1ccc(O)cc1)NC[C@@H](N)Cc1ccc(O)cc1	0.18 µM	–	2.4 µM	–	–	–	–	–
NC(=O)CCNC[C@H](Cc1ccc(O)cc1)NC[C@H](Cc1ccc(O)cc1)NC[C@H](Cc1ccc(O)cc1)NC[C@H](Cc1ccc(O)cc1)NC[C@H](Cc1ccc(O)cc1)NC[C@H](Cc1ccc(O)cc1)NC[C@H](Cc1ccc(O)cc1)NC[C@@H](N)Cc1ccc(O)cc1	0.18 µM	–	–	–	–	–	–	–
C[C@@H](CN[C@H](CN[C@H](CN[C@H](CNCCC(N)=O)Cc1ccc(O)cc1)Cc1ccc(O)cc1)Cc1ccc(O)cc1)NC[C@H](Cc1ccc(O)cc1)NC[C@H](Cc1ccc(O)cc1)NC[C@@H](N)Cc1ccc(O)cc1	0.5 µM	> 20 µM	> 100 µM	60 µM	4 µM	55 µM	> 100 µM	IC50 [8]: 2.3 µM; IC50 [9]: 4.5 µM; IC50 [10]: 25 µM; IC50 [11]: 2.3 µM; IC50 [12]: 18.2 µM; IC50 [13]: 5.1 µM; IC50 [14]: 11.9 µM; IC50 [15]: 16.3 µM; inhibition [17]: inactive
NCCCC[C@@H](CN[C@H](CN[C@H](CN[C@H](CNCCC(N)=O)Cc1ccc(O)cc1)Cc1ccc(O)cc1)Cc1ccc(O)cc1)NC[C@H](Cc1ccc(O)cc1)NC[C@@H](N)Cc1ccc(O)cc1	0.45 µM	–	> 100 µM	> 100 µM	7 µM	80 µM	> 100 µM	–
C[C@@H](CN[C@H](CN[C@H](CNCCC(N)=O)Cc1ccc(O)cc1)Cc1ccc(O)cc1)NC[C@H](Cc1ccc(O)cc1)NC[C@H](Cc1ccc(O)cc1)NC[C@@H](N)Cc1ccc(O)cc1	3.32 µM	–	–	–	–	–	–	–
NCCCC[C@@H](CN[C@H](CNCCC(N)=O)Cc1ccc(O)cc1)NC[C@H](Cc1ccc(O)cc1)NC[C@H](CCCCN)NC[C@H](Cc1c[nH]c2ccccc12)NC[C@@H](N)Cc1ccc(O)cc1	0.24 µM	–	12 µM	–	–	–	–	–
NCCCC[C@@H](CN[C@H](CNCCC(N)=O)Cc1ccc(O)cc1)NC[C@H](Cc1ccc(O)cc1)NC[C@H](CCCCN)NC[C@H](Cc1ccc(O)cc1)NC[C@@H](N)Cc1ccc(O)cc1	0.36 µM	–	38 µM	–	–	–	–	–
C[C@@H](CN[C@H](CN[C@H](CN[C@H](CN[C@H](CNCCC(N)=O)Cc1ccc(O)cc1)Cc1ccc(O)cc1)Cc1ccc(O)cc1)Cc1ccc(O)cc1)NC[C@@H](N)Cc1ccc(O)cc1	3.94 µM	–	–	–	–	–	–	–
NCCCC[C@@H](CN[C@H](CN[C@H](CN[C@H](CNCCC(N)=O)Cc1ccc(O)cc1)Cc1ccc(O)cc1)Cc1ccc(O)cc1)NC[C@H](Cc1c[nH]c2ccccc12)NC[C@@H](N)Cc1ccc(O)cc1	0.3 µM	–	–	–	–	–	–	–
NC(=O)CCNC[C@H](Cc1ccc(O)cc1)NC[C@H](Cc1ccc(O)cc1)NC[C@H](Cc1ccc(O)cc1)NC[C@H](Cc1ccc(O)cc1)NC[C@H](Cc1ccc(O)cc1)NC[C@@H](N)Cc1ccc(O)cc1	1.7 µM	> 20 µM	> 100 µM	34 µM	2 µM	76 µM	> 100 µM	Selectivity Index [3]: 20; EC50 [19]: 40 µM; IC50 [8]: 6.7 µM; IC50 [9]: 8.8 µM; IC50 [10]: 27 µM; IC50 [11]: 6 µM; IC50 [12]: 19 µM; IC50 [13]: 4.7 µM; IC50 [14]: 13.1 µM; IC50 [15]: 18.9 µM; inhibition [17]: inactive
NC(=O)CCNC[C@H](Cc1ccc(O)cc1)NC[C@H](Cc1ccc(O)cc1)NC[C@H](Cc1ccc(O)cc1)NC[C@H](Cc1ccc(O)cc1)NC[C@@H](N)Cc1ccc(O)cc1	2.96 µM	> 20 µM	> 100 µM	> 100 µM	9 µM	67 µM	> 100 µM	EC50 [19]: 220 µM
C[C@H](N)CN[C@@H](C)CN[C@@H](C)CN[C@@H](C)CN[C@@H](C)CN[C@H](CNCCC(N)=O)Cc1ccc(O)cc1	13.9 µM	–	–	–	–	–	–	–
NC(=O)CCNC[C@H](Cc1ccc(O)cc1)NC[C@H](Cc1ccc(O)cc1)NC[C@H](Cc1ccc(O)cc1)NC[C@H](Cc1ccc(O)cc1)NC[C@H](Cc1ccc(O)cc1)NC[C@H](Cc1ccc(O)cc1)NC[C@@H](N)Cc1ccc(O)cc1	0.47 µM	–	–	–	–	–	–	–
C[C@H](N)CN[C@H](CN[C@H](CN[C@H](CN[C@H](CN[C@H](CNCCC(N)=O)Cc1ccc(O)cc1)Cc1ccc(O)cc1)Cc1ccc(O)cc1)Cc1ccc(O)cc1)Cc1ccc(O)cc1	3.26 µM	–	–	–	–	–	–	–
NC(=O)CCNC[C@H](Cc1ccc(O)cc1)NC[C@H](Cc1ccc(O)cc1)NC[C@@H](N)Cc1ccc(O)cc1	83.8 µM	> 50 µM	> 100 µM	> 100 µM	–	–	> 100 µM	EC50 [19]: 490 µM
NC(=O)CCNC[C@H](Cc1ccc(O)cc1)NC[C@H](Cc1ccc(O)cc1)NC[C@H](Cc1ccc(O)cc1)NC[C@@H](N)Cc1ccc(O)cc1	8.9 µM	> 20 µM	–	–	11 µM	46 µM	–	EC50 [19]: 450 µM
C[C@@H](CN[C@H](CNCCC(N)=O)Cc1ccc(O)cc1)NC[C@H](Cc1ccc(O)cc1)NC[C@H](Cc1ccc(O)cc1)NC[C@H](Cc1ccc(O)cc1)NC[C@@H](N)Cc1ccc(O)cc1	1.93 µM	–	–	–	–	–	–	–
